# Experimental data gathered from unrelated publications.
# Observed: cell growth or viability
Compound,cell line,assay,conditions,endpoint,result
CCc1nc(C(N)=O)c(Nc2ccc(N3CCC(N4CCN(C)CC4)CC3)c(OC)c2)nc1NC1CCOCC1,EOL1,,72 h,GI50,70 nM
COc1ccc(C=NNC(=O)c2nc3ccccc3s2)cc1OS(C)(=O)=O,PC-3,MTT,"100 µM, 48 h",cell death,44.5%
CCCCCCCCCCCCCCCCCCOc1ccc(CC(=O)OCC[N+](CC)(CC)CC)cc1,NCI-H522,SRB,10 µM,inhibition,26.6%
O=C(NN=Cc1ccc(O)cc1)c1nc2ccccc2s1,PC-3,MTT,"100 µM, 48 h",cell death,39.6%
Cc1nc(Nc2ncc(C(=O)Nc3c(C)cccc3Cl)s2)cc(N2CC[C@H](O)C2)n1,WSU-NHL,ATP luminescence,"10 µM, 72 h",inhibition,91%
CCC/C(=C\C1=C(OC)C(=O)c2ccccc2C1=O)C(=O)N(CC)CC,HUVEC,resazurin,48 h,GI50,2700 nM
C=C(NC(=O)C(=C)NC(=O)c1csc(C2=N[C@@H]3c4csc(n4)[C@H]4NC(=O)c5csc(n5)[C@H]([C@](C)(O)[C@@H](C)O)NC(=O)[C@H]5CSC(=N5)/C(=C/C)NC(=O)[C@H]([C@@H](C)O)NC(=O)c5csc(n5)[C@]3(CC2)NC(=O)[C@H](C)NC(=O)C(=C)NC(=O)[C@H](C)NC(=O)[C@H]([C@@H](C)CC)N[C@@H]2C=Cc3c([C@H](C)O)cc(nc3[C@H]2O)C(=O)O[C@@H]4C)n1)C(N)=O,PC-3,,,EC50,54600 nM
CNCCC(=O)Nc1ccccc1/N=c1\cc(-c2ccc3nc(N)oc3c2)oc2ccccc12,A549,CCK-8,1 µM,inhibition,7.88%
CCCCCCCCCCCCCCCCCCOCC(COP(=O)([O-])OCC[N+](C)(C)C)OC (stereo not drawn),NCI-H522,SRB,10 µM,inhibition,27%
NC(=O)C1CCCN1C(=O)Nc1ccccc1/N=c1\cc(-c2ccc3c(c2)OCCO3)oc2cc(F)ccc12 (stereo not drawn),A549,CCK-8,1 µM,inhibition,-1.31%
Cc1n[nH]c2ccc3nc(-c4ccc(C(=O)NCCN(C)C)cc4F)c4c(c3c12)CCCCC4,EOL1,,72 h,GI50,72 nM
CCCCCCCCCCCCCCCCCCOc1cccc(CC(=O)OCC[N+]2(C)CCCCC2)c1,NCI-H522,SRB,10 µM,inhibition,28.5%
COc1ccc2/c(=N/c3ccccc3NC(=O)CN)cc(-c3ccc4c(c3)OCCO4)oc2c1,A549,CCK-8,1 µM,inhibition,0.19%
CN(C)CCNC(=O)c1ccc(-c2nc3ccc4[nH]ncc4c3c3c2CCCC3)c(F)c1,EOL1,,72 h,GI50,42 nM
CCCCCCCCCCCCCCCCCCOc1ccc(CC(=O)OCCC[N+](C)(C)C)cc1,NCI-H522,SRB,10 µM,inhibition,21.6%
C[C@H](Nc1ccc2c(c1)OCCn1cc(N3C(=O)OC[C@H]3C(F)F)nc1-2)C(N)=O,NCI-H1048,ATP luminescence,5 days,EC50,0.3 nM
Cc1n[nH]c2ccc3nc(-c4ccc(C(=O)NCCN(C)C)cc4)c4c(c3c12)CCCCC4,EOL1,,72 h,GI50,107 nM
COc1ccc(C=NNC(=O)c2nc3ccccc3s2)cc1O,PC-3,MTT,"100 µM, 48 h",cell death,25.1%
CCCCCCCCCCCCCCCCCCOc1ccc(CC(=O)OCC[N+](C)(C)C)cc1,NCI-H522,SRB,10 µM,inhibition,4.28%
CN(C)CCNC(=O)c1ccc(-c2nc3ccc4[nH]ncc4c3c3c2CCCCC3)c(F)c1,EOL1,,72 h,GI50,52 nM
CCCCCCCCCCCCCCCCCCOc1ccccc1CC(=O)OCC[N+](CC)(CC)CC,NCI-H522,SRB,10 µM,inhibition,89.5%
CS(=O)(=O)NCCC(=O)Nc1ccccc1/N=c1\cc(-c2ccc3nc(N)oc3c2)oc2ccccc12,A549,CCK-8,1 µM,inhibition,-5.4%
CCCCCCCCCCCCCCCCCCOc1ccccc1CC(=O)OCC[N+]1(C)CCOCC1,NCI-H522,SRB,10 µM,inhibition,60.1%
NCCC(=O)Nc1cccc(/N=c2\cc(-c3ccc4c(c3)OCO4)oc3ccccc23)c1,A549,CCK-8,1 µM,inhibition,-1.71%
